Source: ChEMBL document CHEMBL4819107, “Substituted N-(4-amino-2-chlorophenyl)-5-chloro-2-hydroxybenzamide analogues potently inhibit respiratory syncytial virus (RSV) replication and RSV infection-associated inflammatory responses” (Bioorg Med Chem, 2021)
Activity calls are given as the source filed them. No cut-off for these calls is given here.

Experiments:
[1] = system: Respiratory syncytial virus; test: Antiviral activity against RSV infected in human A549 cells assessed as reduction in viral titer at 10 uM incubated for 15 hrs by immunostaining analysis; assay type: functional
Summary of the method: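 RSV long strain (propagated in HEp-2, sucrose-gradient purified) infected A549 cells at MOI 1 for 2 h. Inoculum removed, then compound at 10 μM for 15 h. Progeny virus titred by immunostaining in HEp-2 cells with biotin-conjugated goat anti-RSV antibody. Log reduction = log10 mean titer of vehicle-treated cells minus log10 mean titer with compound.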

A549 [2] = test: Cytotoxicity against human A549 cells assessed as reduction in cell viability incubated for 15 hrs by trypan blue assay; conditions: a549, 15 h
SAEC [3] = test: Antiinflammatory activity against in human SAEC cells assessed as reduction in RSV-induced TNF-alpha production at 10 uM incubated for 4 hrs by immunoassay; assay type: functional, cell-based
Summary of the method: (§1)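 Primary small airway epithelial cells infected with RSV long strain at MOI 5. Virus removed at 2 h, then 10 μM compound added. Supernatant collected 4 h post-treatment. Cytokines/chemokines quantified with a multiplex human profiling bead kit (Bio-Plex).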

A549 [4] = test: Antiinflammatory activity against in human A549 cells transfected with PRDIII-I-Luc and IRF-3-Luc assessed as reduction in RSV-induced IRF3 activation at 10 uM incubated for 15 hrs by luciferase reporter gene assay; assay type: functional, cell-based
Summary of the method: (§2)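 A549 cells transfected in triplicate with luciferase plasmids, either NF-κB-Luc or IRF-3-site reporters. At 20 h post-transfection, infected with RSV (MOI 1). Virus removed at 2 h, then 10 μM compound added for 15 h. Cells then harvested and lysed for luciferase activity.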

A549 [5] = test: Antiinflammatory activity against in human A549 cells assessed as reduction in RSV-induced NF-kappaB mRNA expression at 10 uM incubated for 4 hrs by qRT-PCR analysis; assay type: functional, cell-based
A549 [6] = test: Antiinflammatory activity against in human A549 cells assessed as reduction in RSV-induced IRF3 mRNA expression at 10 uM incubated for 4 hrs by qRT-PCR analysis; assay type: functional, cell-based
A549 [7] = test: Antiinflammatory activity against in human A549 cells transfected with NF-kappaB-Luc assessed as reduction in RSV-induced NF-kappaB activation at 10 uM incubated for 15 hrs by luciferase reporter gene assay; assay type: functional, cell-based; summary of the method: as §2
SAEC [8] = test: Antiinflammatory activity against in human SAEC cells assessed as reduction in RSV-induced MIP-1beta production at 10 uM incubated for 4 hrs by immunoassay; assay type: functional, cell-based; summary of the method: as §1
[9] = system: Respiratory syncytial virus; test: Antiviral activity against RSV infected in human A549 cells assessed as reduction in viral RNA at 10 uM measured upto 24 hrs by qRT-PCR analysis; assay type: functional, organism-based; conditions: time hrs <=24
Summary of the method: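 A549 cells infected with RSV (MOI 1), then given 10 μM compound. RSV genome copies in cells quantified by RT-qPCR at 6, 15 and 24 h post-treatment. A fusion inhibitor served as a reference control.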

[10] = system: Respiratory syncytial virus; test: Antiviral activity against RSV infected in human A549 cells assessed as reduction in viral genome copies at 10 uM measured after 15 hrs by RT-qPCR analysis
[11] = biological target: T1, Nuclear factor NF-kappa-B complex (Homo sapiens) (UniProt Q00653+P19838+Q04206); test: Inhibition of NF-kappaB in human A549 cells assessed as reduction in p65 Ser536 phosphorylation at 10 uM measured after 4 hrs by Western blot analysis; assay type: cell-based
Summary of the method: (§3)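 A549 cells infected or mock-infected with RSV (MOI 5), then treated with 10 μM compound for 4 h. Nuclear extracts (or total lysates) prepared, resolved by SDS-PAGE, transferred to PVDF, and probed by western blot. β-actin as loading control.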

[12] = system: Respiratory syncytial virus; test: Antiviral activity against RSV infected in human A549 cells assessed as reduction in viral matrix protein at 10 uM incubated for 15 hrs by Western blot analysis; assay type: functional, organism-based
Summary of the method: (§4)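 A549 cells infected with RSV (MOI 1) and treated with 10 μM compound for 15 h. Viral proteins detected by western blot of lysates using anti-RSV or anti-F antibodies, with β-actin as loading control. Membranes blocked in 5% milk in TBS-Tween 20.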

[13] = biological target: T2, Interferon regulatory factor 3 (Homo sapiens) (UniProt Q14653); test: Inhibition of poly I:C-induced IRF3 (unknown origin) transfected in human HEK293 cells co-transfected with IRF3-Luc gene incubated for 4 hrs by luciferase reporter gene; assay type: cell-based
T2 sequence (whole entry): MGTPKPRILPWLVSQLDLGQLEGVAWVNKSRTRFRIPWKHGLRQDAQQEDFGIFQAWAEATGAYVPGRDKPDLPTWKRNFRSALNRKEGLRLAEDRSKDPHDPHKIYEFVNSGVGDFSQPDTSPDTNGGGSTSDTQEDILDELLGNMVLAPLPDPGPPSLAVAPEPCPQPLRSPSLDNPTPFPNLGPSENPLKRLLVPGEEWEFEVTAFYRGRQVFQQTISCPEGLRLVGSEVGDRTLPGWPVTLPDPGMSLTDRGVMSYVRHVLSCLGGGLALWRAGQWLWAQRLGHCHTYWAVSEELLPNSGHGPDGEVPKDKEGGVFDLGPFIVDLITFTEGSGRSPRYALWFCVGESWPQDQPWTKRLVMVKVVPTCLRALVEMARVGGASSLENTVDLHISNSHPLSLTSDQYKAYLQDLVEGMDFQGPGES
Summary of the method: (§5)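 HEK-293 cells transiently transfected with IRF-3 or NF-κB luciferase reporter. At 15 h post-transfection, cells transfected with Poly I:C in the presence of compound. Luciferase activity then measured.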

[14] = system: Respiratory syncytial virus; test: Antiviral activity against RSV infected in human A549 cells assessed as reduction in viral phosphoprotein at 10 uM incubated for 15 hrs by Western blot analysis; assay type: functional, organism-based; summary of the method: as §4
[15] = biological target: Interferon regulatory factor 3 (Homo sapiens) (UniProt Q14653); test: Inhibition of IRF3 in RSV-infected human A549 cells assessed as reduction in IRF3 Ser396 phosphorylation at 10 uM measured upto 15 hrs by Western blot analysis; conditions: time hrs <=15
[16] = biological target: Interferon regulatory factor 3 (Homo sapiens) (UniProt Q14653); test: Inhibition of IRF3 in RSV-infected human A549 cells assessed as reduction in IRF3 nuclear translocation at 10 uM measured upto 15 hrs by Western blot analysis; conditions: time hrs <=15
[17] = biological target: T1, Nuclear factor NF-kappa-B complex (Homo sapiens); test: Inhibition of NF-kappaB in human A549 cells assessed as reduction in p65 nuclear translocation at 10 uM measured after 4 hrs by Western blot analysis; assay type: cell-based; summary of the method: as §3
[18] = biological target: T1, Nuclear factor NF-kappa-B complex (Homo sapiens); test: Inhibition of NF-kappaB in human A549 cells assessed as reduction in p65 Ser276 phosphorylation at 10 uM measured after 15 hrs by Western blot analysis; assay type: cell-based
Summary of the method: (§6)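 A549 cells infected or mock-infected with RSV (MOI 1), then treated with 10 μM compound for 15 h. Nuclear extracts prepared and analysed by western blot after SDS-PAGE and PVDF transfer. β-actin as loading control.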

[19] = system: Respiratory syncytial virus; test: Antiviral activity against RSV infected in human A549 cells assessed as reduction in viral N protein at 10 uM incubated for 15 hrs by Western blot analysis; assay type: functional, organism-based; summary of the method: as §4
[20] = biological target: T1, Nuclear factor NF-kappa-B complex (Homo sapiens); test: Inhibition of NF-kappaB in human A549 cells assessed as reduction in p65 nuclear translocation at 10 uM measured after 15 hrs by Western blot analysis; assay type: cell-based; summary of the method: as §6
[21] = system: Respiratory syncytial virus; test: Antiviral activity against RSV infected in human A549 cells assessed as reduction in viral titer at 2.5 uM incubated for 15 hrs by immunostaining analysis; assay type: functional
Summary of the method: (§7)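 Dose-response: A549 cells infected with RSV long strain at MOI 1, then treated with a range of compound concentrations for 15 h. Total virus harvested and titred by immunostaining in HEp-2 cells with biotin-conjugated goat anti-RSV antibody. Reduction expressed as log decrease in titer relative to vehicle (DMSO) control.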

[22] = biological target: T1, Nuclear factor NF-kappa-B complex (Homo sapiens); test: Inhibition of NF-kappaB in human A549 cells assessed as reduction in p65 Ser536 phosphorylation at 10 uM measured after 15 hrs by Western blot analysis; assay type: cell-based; summary of the method: as §6
[23] = biological target: T1, Nuclear factor NF-kappa-B complex (Homo sapiens); test: Inhibition of NF-kappaB in human A549 cells assessed as reduction in p65 Ser276 phosphorylation at 10 uM measured after 4 hrs by Western blot analysis; assay type: cell-based; summary of the method: as §3
SAEC [24] = test: Antiinflammatory activity against in human SAEC cells assessed as reduction in RSV-induced IL-6 production at 10 uM incubated for 4 hrs by immunoassay; assay type: functional, cell-based; summary of the method: as §1
[25] = biological target: T1, Nuclear factor NF-kappa-B complex (Homo sapiens); test: Inhibition of TNF-alpha-induced NF-kappaB (unknown origin) transfected in human HEK293 cells co-transfected with NF-kappaB-Luc gene incubated for 4 hrs by luciferase reporter gene; assay type: cell-based
Summary of the method: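 HEK-293 cells transiently transfected with NF-κB luciferase reporter. At 15 h post-transfection, stimulated with 10 ng/ml TNF-α in the presence of compound. Luciferase activity then measured.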

[26] = biological target: T1, Nuclear factor NF-kappa-B complex (Homo sapiens); test: Inhibition of poly I:C-induced NF-kappaB (unknown origin) transfected in human HEK293 cells co-transfected with NF-kappaB-Luc gene incubated for 4 hrs by luciferase reporter gene; assay type: cell-based; summary of the method: as §5
[27] = system: Respiratory syncytial virus; test: Antiviral activity against RSV infected in human A549 cells assessed as reduction in viral titer at 7.5 uM incubated for 15 hrs by immunostaining analysis; assay type: functional; summary of the method: as §7

T1 sequence (P19838 whole entry, looked up): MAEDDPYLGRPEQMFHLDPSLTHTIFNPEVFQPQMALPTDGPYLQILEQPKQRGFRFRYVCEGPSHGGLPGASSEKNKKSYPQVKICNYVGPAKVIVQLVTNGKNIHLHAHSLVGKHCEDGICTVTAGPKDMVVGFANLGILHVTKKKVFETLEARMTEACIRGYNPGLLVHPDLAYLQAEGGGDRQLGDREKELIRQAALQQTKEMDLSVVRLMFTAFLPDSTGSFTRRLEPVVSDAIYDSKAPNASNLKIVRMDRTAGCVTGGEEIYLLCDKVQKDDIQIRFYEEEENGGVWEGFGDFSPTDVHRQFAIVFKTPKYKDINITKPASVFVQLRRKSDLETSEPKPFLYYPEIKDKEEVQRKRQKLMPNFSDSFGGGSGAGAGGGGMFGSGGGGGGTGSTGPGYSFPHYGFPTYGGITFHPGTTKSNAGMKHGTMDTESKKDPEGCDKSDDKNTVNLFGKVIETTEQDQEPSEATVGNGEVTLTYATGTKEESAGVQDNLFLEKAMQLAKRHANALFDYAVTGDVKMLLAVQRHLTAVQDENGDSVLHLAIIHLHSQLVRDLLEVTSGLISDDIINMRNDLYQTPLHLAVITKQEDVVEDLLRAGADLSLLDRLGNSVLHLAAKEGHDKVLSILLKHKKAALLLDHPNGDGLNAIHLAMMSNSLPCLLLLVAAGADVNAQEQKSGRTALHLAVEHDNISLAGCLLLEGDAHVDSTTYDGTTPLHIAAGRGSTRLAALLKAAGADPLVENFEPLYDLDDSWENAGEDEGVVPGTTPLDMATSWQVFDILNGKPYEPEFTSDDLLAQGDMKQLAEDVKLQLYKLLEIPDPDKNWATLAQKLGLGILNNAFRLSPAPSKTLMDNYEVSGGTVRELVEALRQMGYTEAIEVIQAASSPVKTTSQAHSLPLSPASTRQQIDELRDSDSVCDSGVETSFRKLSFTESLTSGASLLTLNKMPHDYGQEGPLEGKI
T1 sequence (Q00653 whole entry, looked up): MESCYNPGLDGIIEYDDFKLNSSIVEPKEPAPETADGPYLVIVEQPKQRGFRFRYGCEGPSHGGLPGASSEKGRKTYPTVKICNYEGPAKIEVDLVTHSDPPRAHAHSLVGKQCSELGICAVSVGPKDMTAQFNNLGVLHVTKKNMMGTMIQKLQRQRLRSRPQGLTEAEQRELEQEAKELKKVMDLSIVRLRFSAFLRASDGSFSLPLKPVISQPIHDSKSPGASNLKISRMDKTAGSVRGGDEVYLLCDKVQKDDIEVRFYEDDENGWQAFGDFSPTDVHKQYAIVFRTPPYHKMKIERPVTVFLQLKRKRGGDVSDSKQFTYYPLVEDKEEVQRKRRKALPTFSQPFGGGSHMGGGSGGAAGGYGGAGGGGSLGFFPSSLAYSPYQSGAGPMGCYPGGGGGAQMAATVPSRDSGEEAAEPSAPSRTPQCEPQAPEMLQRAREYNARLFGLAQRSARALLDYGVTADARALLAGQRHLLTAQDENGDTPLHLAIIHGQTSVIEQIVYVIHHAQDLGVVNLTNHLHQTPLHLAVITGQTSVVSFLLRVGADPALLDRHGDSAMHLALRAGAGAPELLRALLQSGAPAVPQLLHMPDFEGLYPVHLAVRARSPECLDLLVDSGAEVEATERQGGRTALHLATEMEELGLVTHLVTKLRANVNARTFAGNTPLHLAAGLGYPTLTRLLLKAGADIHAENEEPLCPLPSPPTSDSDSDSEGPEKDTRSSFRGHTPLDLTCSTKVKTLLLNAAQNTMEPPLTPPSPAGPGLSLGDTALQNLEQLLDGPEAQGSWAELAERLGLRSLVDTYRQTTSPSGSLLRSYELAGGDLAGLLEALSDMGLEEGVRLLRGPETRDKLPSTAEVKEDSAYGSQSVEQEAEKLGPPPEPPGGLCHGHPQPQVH
T1 sequence (Q04206 whole entry, looked up): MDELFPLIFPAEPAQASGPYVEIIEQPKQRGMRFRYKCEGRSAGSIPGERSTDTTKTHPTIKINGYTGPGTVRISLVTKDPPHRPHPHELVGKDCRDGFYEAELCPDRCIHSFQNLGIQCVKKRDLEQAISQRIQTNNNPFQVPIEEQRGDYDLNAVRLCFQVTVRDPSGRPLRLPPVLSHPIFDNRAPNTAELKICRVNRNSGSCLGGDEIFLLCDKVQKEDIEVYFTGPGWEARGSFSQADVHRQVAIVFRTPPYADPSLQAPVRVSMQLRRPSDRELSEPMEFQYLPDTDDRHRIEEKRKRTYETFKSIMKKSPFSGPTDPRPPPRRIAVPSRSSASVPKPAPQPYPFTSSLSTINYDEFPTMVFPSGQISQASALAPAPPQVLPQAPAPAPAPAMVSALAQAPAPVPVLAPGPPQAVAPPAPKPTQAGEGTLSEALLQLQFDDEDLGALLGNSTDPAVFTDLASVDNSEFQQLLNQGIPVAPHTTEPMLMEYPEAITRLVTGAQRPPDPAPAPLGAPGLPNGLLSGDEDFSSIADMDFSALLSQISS

Compound | log(activity) [1] | CC50 (A549 [2]) | inhibition (A549 [4]) | inhibition (A549 [5]) | inhibition (A549 [6]) | inhibition (A549 [7]) | further results
O=C(Nc1ccc(NCc2ccccc2)cc1Cl)c1cc(Cl)ccc1O | 1.53 | 81.3 µM |  |  |  |  | 
CCCN(CCC)c1ccc(NC(=O)c2cc(Cl)ccc2O)c(Cl)c1 | 1.91 | 323 µM | Active | Active | Active | Active | inhibition (SAEC [3]): Active
O=C(Nc1ccc(NCC2CCNCC2)cc1Cl)c1cc(Cl)ccc1O | -0.07 |  |  |  |  |  | 
CCCCCCC(C)Nc1ccc(NC(=O)c2cc(Cl)ccc2O)c(Cl)c1 (centres undefined) | 1.16 | 18.6 µM |  |  |  |  | 
CCCNc1ccc(NC(=O)c2cc(Cl)ccc2O)c(Cl)c1 | 1.82 | 69.7 µM | Active | Active | Active | Active | inhibition (SAEC [8]): Active
O=C(Nc1ccc(NCc2ccc(F)cc2)cc1Cl)c1cc(Cl)ccc1O | 1.54 |  |  |  |  |  | 
CS(=O)(=O)CCCn1c(Cn2c(=O)n(CC(F)(F)F)c3ccncc32)cc2cc(Cl)ccc21 |  |  |  |  |  |  | inhibition [9]: Active; inhibition [10]: inactive
O=C(Nc1ccc(NCCCO)cc1Cl)c1cc(Cl)ccc1O | -0.16 |  |  |  |  |  | 
O=C(Nc1ccc(NCc2cc(C(F)(F)F)cc(C(F)(F)F)c2)cc1Cl)c1cc(Cl)ccc1O | 2.59 | 22.9 µM |  |  |  |  | 
CC1(Nc2ccc(NC(=O)c3cc(Cl)ccc3O)c(Cl)c2)CCCCC1 | 1.82 | 86.5 µM | Active | Active | Active | inactive | inhibition [11]: Active; inhibition (SAEC [3]): Active; inhibition [12]: Active; inhibition [13]: Active; inhibition [14]: Active; inhibition [15]: Active; inhibition [9]: Active; inhibition [16]: Active; inhibition [17]: Active; inhibition [18]: inactive; inhibition [19]: Active; inhibition [20]: Active; log(activity) [21]: 1.57; inhibition (SAEC [8]): Active; inhibition [22]: Active; inhibition [23]: inactive; inhibition (SAEC [24]): Active; inhibition [25]: inactive
CC(C)(C)OC(=O)N1CCC(CNc2ccc(NC(=O)c3cc(Cl)ccc3O)c(Cl)c2)CC1 | 1.53 |  |  |  |  |  | 
O=C(Nc1ccc(NCc2cccnc2)cc1Cl)c1cc(Cl)ccc1O | 0.54 |  | inactive | inactive | inactive | inactive | inhibition (SAEC [3]): inactive; inhibition (SAEC [8]): inactive; inhibition (SAEC [24]): inactive
O=C(Nc1ccc(NCc2ccco2)cc1Cl)c1cc(Cl)ccc1O | 2.13 | 76.3 µM | Active | Active | Active | Active | inhibition [11]: Active; inhibition [12]: Active; inhibition [13]: Active; inhibition [14]: Active; inhibition [15]: Active; inhibition [9]: Active; inhibition [16]: Active; inhibition [17]: Active; inhibition [26]: Active; inhibition [18]: Active; inhibition [19]: Active; inhibition [20]: Active; inhibition [22]: Active; inhibition [23]: inactive; log(activity) [27]: 1.22
Nc1ccc(NC(=O)c2cc(Cl)ccc2O)c(Cl)c1 | -0.01 |  |  |  |  |  | 
CC(C)Nc1ccc(NC(=O)c2cc(Cl)ccc2O)c(Cl)c1 | 1.88 | 82.7 µM | Active | Active | Active | Active | 
CCCC(C)(C)Nc1ccc(NC(=O)c2cc(Cl)ccc2O)c(Cl)c1 | 1.81 | 23.7 µM |  |  |  |  | 
O=C(Nc1ccc(N2CCCC2)cc1Cl)c1cc(Cl)ccc1O | 1.51 |  |  |  |  |  | 
CC(=O)Nc1ccc(NC(=O)c2cc(Cl)ccc2O)c(Cl)c1 | 0.09 |  |  |  |  |  | 
O=C(Nc1ccc(NC2CCCC2)cc1Cl)c1cc(Cl)ccc1O | 1.44 |  |  |  |  |  | 
O=C(Nc1ccc(NCC2CCCC2)cc1Cl)c1cc(Cl)ccc1O | 1.42 | 141 µM |  |  |  |  | 
O=C(Nc1ccc(N2CCOCC2)cc1Cl)c1cc(Cl)ccc1O | 1.74 | 89.9 µM | Active | Active | Active | Active | 
